Drawing on ChEMBL document CHEMBL4400530, “Synthesis and structure-activity relationship studies of water-soluble β-cyclodextrin-glycyrrhetinic acid conjugates as potential anti-influenza virus agents” (Eur J Med Chem, 2019), this text covers Activity for four compounds.

The subject of this series is MDCK. As to the kind of experiment: Cytotoxicity against MDCK cells assessed as effect on cell viability at 50 uM measured after 36 hrs by CellTiter-Glo assay. The format is cell-based, Canis lupus familiaris. The following applies: dog. In short, it runs like this:
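MDCK cells (1 × 10⁴ per well) left to adhere 24 h at 37 °C, 5% CO₂. Medium then replaced with fresh medium containing compound at 50 μM, in triplicate. Controls received medium with 1% DMSO. Plates incubated 36 h at 37 °C, 5% CO₂, then viability read by CellTiter-Glo luminescence.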

Each structure is given as a SMILES string.

As to `COC[C@H]1O[C@@H]2O[C@H]3[C@H](OC)[C@@H](OC)[C@@H](O[C@H]4[C@H](OC)[C@@H](OC)[C@@H](O[C@H]5[C@H](OC)[C@@H](OC)[C@@H](O[C@H]6[C@H](OC)[C@@H](OC)[C@@H](O[C@H]7[C@H](OC)[C@@H](OC)[C@@H](O[C@H]8[C@H](OC)[C@@H](OC)[C@@H](O[C@H]1[C@H](OC)[C@H]2OC)O[C@@H]8COC)O[C@@H]7COC)O[C@@H]6COC)O[C@@H]5Cn1cc(CNC(=O)[C@@]2(C)CC[C@]5(C)CC[C@]6(C)C(=CC(=O)[C@@H]7[C@@]8(C)CC[C@H](O)C(C)(C)[C@@H]8CC[C@]76C)[C@@H]5C2)nn1)O[C@@H]4COC)O[C@@H]3COC`, the Activity entry was “Toxic”.

On to `CC1(C)[C@@H](O)CC[C@]2(C)[C@H]3C(=O)C=C4[C@@H]5C[C@@](C)(C(=O)Nc6ccc(-c7cn(C[C@H]8O[C@@H]9O[C@H]%10[C@H](O)[C@@H](O)[C@@H](O[C@H]%11[C@H](O)[C@@H](O)[C@@H](O[C@H]%12[C@H](O)[C@@H](O)[C@@H](O[C@H]%13[C@H](O)[C@@H](O)[C@@H](O[C@H]%14[C@H](O)[C@@H](O)[C@@H](O[C@H]%15[C@H](O)[C@@H](O)[C@@H](O[C@H]8[C@H](O)[C@H]9O)O[C@@H]%15CO)O[C@@H]%14CO)O[C@@H]%13CO)O[C@@H]%12CO)O[C@@H]%11CO)O[C@@H]%10CO)nn7)cc6)CC[C@]5(C)CC[C@@]4(C)[C@]3(C)CC[C@@H]12`, for which the Activity entry is on record as “Non-Toxic”. Regarding `CC(=O)OC[C@H]1O[C@@H]2O[C@H]3[C@H](OC(C)=O)[C@@H](OC(C)=O)[C@@H](O[C@H]4[C@H](OC(C)=O)[C@@H](OC(C)=O)[C@@H](O[C@H]5[C@H](OC(C)=O)[C@@H](OC(C)=O)[C@@H](O[C@H]6[C@H](OC(C)=O)[C@@H](OC(C)=O)[C@@H](O[C@H]7[C@H](OC(C)=O)[C@@H](OC(C)=O)[C@@H](O[C@H]8[C@H](OC(C)=O)[C@@H](OC(C)=O)[C@@H](O[C@H]1[C@H](OC(C)=O)[C@H]2OC(C)=O)O[C@@H]8COC(C)=O)O[C@@H]7COC(C)=O)O[C@@H]6COC(C)=O)O[C@@H]5Cn1cc(-c2ccc(NC(=O)[C@@]5(C)CC[C@]6(C)CC[C@]7(C)C(=CC(=O)[C@@H]8[C@@]9(C)CC[C@H](O)C(C)(C)[C@@H]9CC[C@]87C)[C@@H]6C5)cc2)nn1)O[C@@H]4COC(C)=O)O[C@@H]3COC(C)=O`, the Activity entry was “Non-Toxic”. The value for `CC(=O)OC[C@H]1O[C@@H]2O[C@H]3[C@H](OC(C)=O)[C@@H](OC(C)=O)[C@@H](O[C@H]4[C@H](OC(C)=O)[C@@H](OC(C)=O)[C@@H](O[C@H]5[C@H](OC(C)=O)[C@@H](OC(C)=O)[C@@H](O[C@H]6[C@H](OC(C)=O)[C@@H](OC(C)=O)[C@@H](O[C@H]7[C@H](OC(C)=O)[C@@H](OC(C)=O)[C@@H](O[C@H]8[C@H](OC(C)=O)[C@@H](OC(C)=O)[C@@H](O[C@H]1[C@H](OC(C)=O)[C@H]2OC(C)=O)O[C@@H]8COC(C)=O)O[C@@H]7COC(C)=O)O[C@@H]6COC(C)=O)O[C@@H]5Cn1cc(CO[C@H]2CC[C@]5(C)[C@H]6C(=O)C=C7[C@@H]8C[C@@](C)(C(=O)OCc9ccccc9)CC[C@]8(C)CC[C@@]7(C)[C@]6(C)CC[C@H]5C2(C)C)nn1)O[C@@H]4COC(C)=O)O[C@@H]3COC(C)=O` was “Non-Toxic”.
